# Bioassay records: PubChem BioAssay, several laboratories
# APP 5'UTR act: activates APP 5'UTR luciferase reporter; SH-SY5Y APP 5'UTR luciferase reporter, luminescence; zero percent = DMSO vehicle wells; activation, % at 2 µM; 190,000 compounds, 1% hits; AID 1276;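 active = activation above a set limit, based on mean plus 3 SD of controls, cut at about 140% in these data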
# FLuc act counter: firefly luciferase counter-screen for stimulation assays | activation factor at 10 µM | P08659 | ATPlite luciferase biochemical, luminescence, 10 min; 0 = ATP-free wells, 1 = DMSO control | AID 1027 | 200,000 tested, under 10 active;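 active = luciferase activation factor, scaled between plate controls, of at least 2 with compound at 10 µM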
#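 System: cell-free luciferase reagent; medium: PBS as buffer for the ATP substrate; doses: test compounds dosed from 2 mM stocks in 100% DMSO; incubation: 10 min, room temperature; measured by: luminescence from luciferase reaction; read-out: luciferase activation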
# STAT1 act: STAT1 signaling activation. 200,000 compounds, 2.6% hits. NIH 3T3 STAT1-luciferase reporter, IFN-gamma, luminescence; 100% = IFN-gamma alone, no compound. activation (% of control), % at 5.5 µM. AID 932;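 active = activation above the screen-wide mean activation plus 3 SD, cut at about 130% in these data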
# NF-kB expr up: raises NF-kB expression in human neuronal cells; NF-kB reporter expression; active compounds read high; fold change at 12.5 µM; 190,000 compounds, 1.6% hits; in the data active = fold change above about 3.3
# Rad51 HR inh: blocks human Rad51 in homologous recombination; inhibition, % at 10 µM; 200,000 compounds, 0.085% hits; hRad51 DNA strand exchange, fluorescence dequenching;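 active = inhibition above 40% at the single screening dose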
# Target sequence (Q06609 whole entry, looked up): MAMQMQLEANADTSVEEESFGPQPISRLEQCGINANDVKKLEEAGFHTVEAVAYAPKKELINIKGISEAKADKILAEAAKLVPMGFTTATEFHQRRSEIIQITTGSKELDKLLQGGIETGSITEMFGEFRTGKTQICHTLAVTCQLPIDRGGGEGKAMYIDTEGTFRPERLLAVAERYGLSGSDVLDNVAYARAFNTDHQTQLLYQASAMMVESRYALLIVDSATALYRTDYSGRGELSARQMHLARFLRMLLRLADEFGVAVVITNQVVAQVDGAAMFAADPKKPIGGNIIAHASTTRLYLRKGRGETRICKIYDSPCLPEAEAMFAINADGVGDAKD
#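 Test system – preformed human Rad51 ssDNA filaments · Reagent – Donor/quencher-labelled 47-bp dsDNA substrate · Incubation – 37 °C 15-min filament assembly, 30-min compound preincubation, 15-min exchange · Signal – FRET fluorescence dequenching, excitation 485 nm, emission 520 nm · Read-out – percent inhibition from fluorescence, normalised to plate control and blank means · Benchmarks – plate control and blank wells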
# FLuc inh counter: counter-screen for luciferase assay inhibitors: firefly luciferase inhibition | P08659 | ATPLite firefly luciferase biochemical luminescence, 10 min | inhibition, % at 10 µM | 200,000 compounds, 1.5% hits | AID 1006;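 active = inhibition above about 50% when tested at 10 µM, limit read from the data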
# A number is an active result; . = inactive; / = not tested or not shown. A selection: hits, their analogues and other compounds. The true share with any hit is near 3.9%.
SMILES,APP 5'UTR act,FLuc act counter,STAT1 act,NF-kB expr up,Rad51 HR inh,FLuc inh counter
NS(=O)(=O)c1ccc(NNC(=O)c2sccc2Cl)cc1,/,/,/,/,.,/
O=C(CSc1nnc(-c2cccs2)o1)c1cccs1,.,.,140.9,.,.,.
O=Cc1s/c(=N\S(=O)(=O)c2ccccc2)n(CCCCl)c1Cl,.,.,136,.,.,.
O=C(Nc1ccc(Nc2ccccc2)cc1)C(Cl)(Cl)Cl,.,.,.,.,.,.
Nc1ccc(-c2nc3cc(N)ccc3s2)cc1,186,.,.,5.3,.,89
OCCNc1nc(Nc2cc(Cl)ccc2OC2CCCC2)nc(N2CCCC2)n1,/,/,/,/,.,/
COc1ccc(/C=C2/SC(=O)NC2=O)cc1,.,.,.,.,.,54
Oc1ccc(N=Nc2ccc3c(c2)OCCO3)c2ncccc12,/,/,/,/,.,/
Cc1ccc(-c2cc(-c3ccccc3Cl)[nH]n2)c(O)c1,171.1,.,.,9.83,.,.
O=C(Nc1ccn(Cc2ccccc2)n1)c1ccc2c(c1)OCO2,.,.,.,.,.,58
O=C(CSc1ncc(-c2ccc(F)cc2)n1Cc1ccco1)Nc1ccc2c(c1)OCO2,.,.,138,.,/,.
CC(C)(C)c1ccc(C(=O)O)c(C(=O)c2ccccc2)c1,.,.,.,.,/,.
Cn1nnnc1SCC(=O)C(C)(C)C,.,.,.,.,.,.
Cc1ccc(-c2nc3cc(C)ccc3o2)cc1,175,.,.,.,.,92
CC(=O)Nc1cccc(-n2nnc(SCC(=O)N(C)c3ccccc3)n2)c1,/,/,/,/,.,/
CC(/C=C/c1ccccc1)=N/O,.,.,.,.,.,.
O=C(Nc1ccc2c(c1)OCO2)C1CCCN1C(=O)OCc1ccccc1 (stereo not drawn),.,.,.,.,.,.
COc1ccc(/C=N/NC(=O)c2ccoc2C)cc1O,.,.,.,.,.,.
CCOC(=O)C1CCN(C(=O)N(CC)CC)CC1,.,.,.,.,.,.
Cc1cccc(-c2cc3c(nn2)-c2ccccc2C3=O)c1,/,.,.,6.9,.,61.7
Cc1nnc2c3ccccc3c(Cl)nn12,.,.,.,.,.,.
Cc1c(C#N)c(NC(=O)CCl)n(Cc2cccs2)c1C,.,.,.,.,.,.
CC(C)(C)n1cnc2cc(NC(=O)c3cccs3)ccc21,.,.,142,4,.,71
N#CCC(=O)c1sccc1-n1cccc1,.,.,.,.,.,.
O=C(Nc1ccc2c(c1)OCCO2)c1cnc2ccccn2c1=O,.,/,154.1,/,.,/
SMILES,APP 5'UTR act,FLuc act counter,STAT1 act,NF-kB expr up,Rad51 HR inh,FLuc inh counter
Nc1ccc(C#Cc2ccccc2)cc1,.,.,130,.,.,.
CCn1cnc2cc(NC(=O)c3cccs3)ccc21,.,.,135,.,.,51
COc1ccccc1NC(=O)c1c(Nc2ccccc2F)sc(C(=O)Nc2cccc(Cl)c2)c1N,.,.,.,.,.,.
Cc1sc(NC(=O)c2ccccc2F)c(CN2CCCCC2C)c1C (stereo not drawn),.,.,136.8,.,/,.
Cc1cccc(-n2ncc3c(N4CCC(C)CC4)ncnc32)c1,.,.,142.6,4.28,.,.
CCOC(=O)C1=C(C)Nc2ccccc2N=C1NC(=O)c1ccc(Cl)c(S(=O)(=O)N2CCCC2)c1,.,.,.,.,.,.
O=C(Nc1nc2ccc([N+](=O)[O-])cc2s1)C1CCCO1 (stereo not drawn),.,.,136,.,.,.
Cc1ccc(OCCOc2cccc(Br)c2)c([N+](=O)[O-])n1,.,.,132,.,.,.
O=C(NC1CC1)c1ccc2c(c1)C1C3CCC(C3)C1C(c1ccccc1)N2 (stereo not drawn),.,.,.,.,.,.
O=C1Nc2ccccc2S/C1=C/c1cccs1,/,/,/,/,.,/
c1ccc(-c2noc(-c3ccc4c(c3)OCO4)n2)cc1,167,.,.,3.9,.,69
CS(=O)(=O)NCCCCCCNS(C)(=O)=O,.,.,.,.,.,.
O=C(Oc1ccc2ccc(=O)oc2c1)N1CCOCC1,.,.,.,.,/,.
Cc1cc(C(=O)N/N=C/c2cccc([N+](=O)[O-])c2)c(C)n1-c1ccccc1,.,.,131.6,.,.,.
CCOc1cccc2cc(C(N)=O)c(=N)oc12,/,/,/,/,.,/
c1ccc(-c2n[nH]c(-c3ccccn3)n2)nc1,.,.,144.5,.,.,.
CNC(=O)CCCCC(=O)N/N=C/c1ccc(Cl)cc1Cl,/,/,/,/,.,/
O=C1OC(/C(=C\Nc2cc(Cl)ccc2O)[N+](=O)[O-])c2ccccc21 (stereo not drawn),.,.,.,.,.,.
COc1ccc(C(=O)CSc2nnc(CN3CCCC3)n2-c2ccc(F)cc2)c(OC)c1,.,.,.,.,.,.
COc1ccccc1C(=O)NNC(=O)c1cccc(Cl)c1,141.7,.,.,3.62,.,.
CCN(CC)CCCN1C(=O)CSC1c1ccc([N+](=O)[O-])cc1 (stereo not drawn),.,.,.,.,.,.
O=C(O)c1ccc(-c2noc(-c3ccccc3Cl)n2)cc1,/,/,/,/,.,/
CC(=O)Nc1nc(SCC(=O)Nc2nnc(C)s2)[nH]c(=O)c1NC(=O)c1cccs1,.,.,.,.,/,.
CCOC(=O)c1cnc(SCC(=O)c2ccccc2)nc1N,.,.,144.2,3.73,.,.
CCOC(=O)c1c(NC(=O)CSc2c[nH]c3ccccc23)sc2c1CCC2,.,.,.,4.04,.,.
SMILES,APP 5'UTR act,FLuc act counter,STAT1 act,NF-kB expr up,Rad51 HR inh,FLuc inh counter
Cc1cc2nc(-c3ccc(SCC(=O)Nc4ccc5c(c4)OCCO5)nc3)[nH]c2cc1C,180,.,.,.,.,81
CCOC(=O)c1c(C)[nH]c(C(=O)Nc2ccc(NC(C)=O)cc2)c1C,.,.,.,.,.,.
COc1ccc(-c2cc(=O)c3cc(O)ccc3o2)cc1,.,.,145,6.5,.,54
COc1cccc(-c2noc(-c3ccc4c(c3)OCO4)n2)c1,159,.,.,5.7,.,82
COc1cccc(C2=NN(S(C)(=O)=O)C(c3cccs3)C2)c1 (stereo not drawn),.,.,.,.,/,.
CCOC(=O)c1c(NC(=O)C(=O)N/N=C/c2ccccc2OC)sc2c1CCCCC2,.,.,.,.,.,58.8
C/C(=N\Nc1nc2c(s1)CCCC2)c1ccccc1,.,.,149,.,.,.
C/C(=N\NC(=O)COc1ccc(C)cc1C(C)C)c1ccc(-n2ccnc2)cc1,.,.,.,.,.,.
C=CCNc1nc(Cl)nc(Nc2ccc(OCC)cc2)n1,.,.,.,.,.,.
COc1ccc(CNC(=O)CN(CC2CCCO2)C(=O)CNS(=O)(=O)c2ccc(F)cc2)cc1 (stereo not drawn),.,.,.,.,.,.
